The source of these data is ChEMBL document CHEMBL1159084, “Synthesis and structure-activity relationship of 1,2,4-triazole-containing diarylpyrazolyl carboxamide as CB1 cannabinoid receptor-ligand” (Bioorg Med Chem, 2010).

Sequence of Cannabinoid receptor 1 (Rattus norvegicus, UniProt P20272) (P20272 whole entry): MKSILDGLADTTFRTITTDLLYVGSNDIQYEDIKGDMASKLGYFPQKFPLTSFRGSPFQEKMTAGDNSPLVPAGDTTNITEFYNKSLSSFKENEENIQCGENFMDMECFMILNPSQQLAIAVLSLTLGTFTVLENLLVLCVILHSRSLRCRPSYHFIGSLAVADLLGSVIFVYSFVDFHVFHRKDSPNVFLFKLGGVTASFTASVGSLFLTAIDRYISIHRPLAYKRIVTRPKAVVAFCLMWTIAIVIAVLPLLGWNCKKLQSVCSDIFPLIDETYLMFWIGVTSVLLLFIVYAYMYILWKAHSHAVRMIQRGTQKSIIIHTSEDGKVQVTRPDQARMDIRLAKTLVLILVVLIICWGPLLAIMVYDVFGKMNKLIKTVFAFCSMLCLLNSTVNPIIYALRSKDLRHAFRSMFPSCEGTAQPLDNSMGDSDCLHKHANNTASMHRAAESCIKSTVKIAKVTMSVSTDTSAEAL
Sequence of Cannabinoid receptor 2 (P34972 whole entry): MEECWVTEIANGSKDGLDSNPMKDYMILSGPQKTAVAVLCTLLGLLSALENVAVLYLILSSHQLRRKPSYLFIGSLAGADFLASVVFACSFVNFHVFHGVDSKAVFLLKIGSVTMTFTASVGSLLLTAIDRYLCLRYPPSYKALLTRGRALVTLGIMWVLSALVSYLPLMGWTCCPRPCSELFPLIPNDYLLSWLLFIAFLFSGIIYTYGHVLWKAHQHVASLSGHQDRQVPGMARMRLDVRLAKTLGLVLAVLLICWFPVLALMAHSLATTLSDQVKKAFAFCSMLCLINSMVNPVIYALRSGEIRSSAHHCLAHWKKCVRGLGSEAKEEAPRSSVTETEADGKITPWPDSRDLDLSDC

One assay addresses Cannabinoid receptor 1 (Rattus norvegicus, UniProt P20272). As to the kind of experiment: Displacement of [3H]CP-55940 from CB1 receptor in Sprague-Dawley rat cerebellar membrane. The arrangement: species or system Cerebellum. In outline: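 Membranes came from cerebella of male Sprague Dawley rats (200–300 g), homogenized in TME buffer (50 mM Tris–HCl, 1 mM EDTA, 3 mM MgCl2, pH 7.4) and spun at 48,000g for 30 min at 4 °C. They were incubated 1 h at 30 °C in TME with 0.5% fatty-acid-free BSA, then filtered on PEI-soaked GF/B, washed and counted by scintillation. IC50 values are from single determinations.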
In general terms: In a radioligand displacement assay an active substance lowers the binding of a labelled ligand.
By IC50 is commonly meant the concentration that gives 50% inhibition. In turn, `CC(NC(=O)c1nn(-c2ccc(Cl)cc2Cl)c(-c2ccc(Br)cc2)c1Cn1cncn1)c1ccc(Br)cc1` (configuration not stated) returned an IC50 of 0.0014 µM.
Turning to `O=C(c1nn(-c2ccccc2Cl)c(-c2ccc(Br)cc2)c1Cn1cncn1)N1CCN(c2cccc(Cl)c2)CC1`, the IC50 stood at 0.00228 µM.
On to `CC(NC(=O)c1nn(-c2ccccc2Cl)c(-c2ccc(Br)cc2)c1Cn1cncn1)c1ccc(Cl)cc1Cl` (configuration not stated), for which the IC50 worked out at 0.0022 µM.
Still for that read-out and setting: the figure for `CC(NC(=O)c1nn(-c2ccccc2Cl)c(-c2ccc(Br)cc2)c1Cn1cncn1)c1ccc(Br)cc1` (configuration not stated) is 0.0011 µM; for `O=C(NC1(c2ccccc2)CC1)c1nn(-c2ccccc2Cl)c(-c2ccc(Br)cc2)c1Cn1cncn1` it is 0.00198 µM.

Another assay has as its target Cannabinoid receptor 2 (Homo sapiens, UniProt P34972). As to the kind of experiment: Displacement of [3H]WIN-55212-2 from human recombinant CB2 receptor expressed in CHO-K1 cell membrane. It is filed as cell membranes. In outline: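 CB2 membranes were from CHO K-1 cells transfected with human CB2, prepared in TME buffer (pH 7.4) and incubated with 3 nM [3H]WIN55,212-2 in TME plus 0.5% fatty-acid-free BSA for 1 h at 30 °C. Bound label was filtered on PEI-soaked GF/B, washed with ice-cold buffer containing 0.1% BSA, and counted by scintillation. IC50 values are from single determinations.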
As to `CC(NC(=O)c1nn(-c2ccc(Cl)cc2Cl)c(-c2ccc(Br)cc2)c1Cn1cncn1)c1ccc(Br)cc1` (configuration not stated), the IC50 stood at 6.48 µM.
On the same count and under the same terms, as for `O=C(c1nn(-c2ccccc2Cl)c(-c2ccc(Br)cc2)c1Cn1cncn1)N1CCN(c2cccc(Cl)c2)CC1`, the figure is 0.296 µM.
For the molecule `CC(NC(=O)c1nn(-c2ccccc2Cl)c(-c2ccc(Br)cc2)c1Cn1cncn1)c1ccc(Cl)cc1Cl` (configuration not stated), the IC50 is 2.42 µM.
The same measure, in the same setting: as for `CC(NC(=O)c1nn(-c2ccccc2Cl)c(-c2ccc(Br)cc2)c1Cn1cncn1)c1ccc(Br)cc1` (configuration not stated), the figure is 1.79 µM; as for `O=C(NC1(c2ccccc2)CC1)c1nn(-c2ccccc2Cl)c(-c2ccc(Br)cc2)c1Cn1cncn1`, 3.2 µM.

Tested on in the next assay: not listed separately
As to the kind of experiment: Selectivity for Sprague-Dawley rat CB1 receptor over human recombinant CB2 receptor. In outline:
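Selectivity is the ratio of the hCB2 IC50 to the rCB1 IC50. The hCB2 IC50 came from CHO-K1 membrane displacement of [3H]WIN55,212-2, and the rCB1 IC50 from rat cerebellar membrane binding. Both binding assays ran 1 h at 30 °C with filtration and scintillation counting.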
Regarding `CC(NC(=O)c1nn(-c2ccc(Cl)cc2Cl)c(-c2ccc(Br)cc2)c1Cn1cncn1)c1ccc(Br)cc1` (configuration not stated), the Ratio IC50 is 4630.
For the molecule `O=C(c1nn(-c2ccccc2Cl)c(-c2ccc(Br)cc2)c1Cn1cncn1)N1CCN(c2cccc(Cl)c2)CC1`, the Ratio IC50 came out at 130.
Still for that read-out and setting: as for `CC(NC(=O)c1nn(-c2ccccc2Cl)c(-c2ccc(Br)cc2)c1Cn1cncn1)c1ccc(Cl)cc1Cl` (configuration not stated), the figure is 1100.
The same measure, in the same setting: as for `CC(NC(=O)c1nn(-c2ccccc2Cl)c(-c2ccc(Br)cc2)c1Cn1cncn1)c1ccc(Br)cc1` (configuration not stated), the figure is 1630.
On the same count and under the same terms, as for `O=C(NC1(c2ccccc2)CC1)c1nn(-c2ccccc2Cl)c(-c2ccc(Br)cc2)c1Cn1cncn1`, the figure is 1620.

The target in a further assay is Cannabinoid receptor 1 (Homo sapiens, UniProt P21554). The assay can be described thus: Inverse agonist activity at human recombinant CB1 receptor expressed in CHO cells by luciferase reporter gene assay. In kind it is functional, cell-based. On the technique in general: In a reporter assay the amount or activity of a reporter protein is the signal.
Sequence of Cannabinoid receptor 1 (Homo sapiens, UniProt P21554) (P21554 whole entry): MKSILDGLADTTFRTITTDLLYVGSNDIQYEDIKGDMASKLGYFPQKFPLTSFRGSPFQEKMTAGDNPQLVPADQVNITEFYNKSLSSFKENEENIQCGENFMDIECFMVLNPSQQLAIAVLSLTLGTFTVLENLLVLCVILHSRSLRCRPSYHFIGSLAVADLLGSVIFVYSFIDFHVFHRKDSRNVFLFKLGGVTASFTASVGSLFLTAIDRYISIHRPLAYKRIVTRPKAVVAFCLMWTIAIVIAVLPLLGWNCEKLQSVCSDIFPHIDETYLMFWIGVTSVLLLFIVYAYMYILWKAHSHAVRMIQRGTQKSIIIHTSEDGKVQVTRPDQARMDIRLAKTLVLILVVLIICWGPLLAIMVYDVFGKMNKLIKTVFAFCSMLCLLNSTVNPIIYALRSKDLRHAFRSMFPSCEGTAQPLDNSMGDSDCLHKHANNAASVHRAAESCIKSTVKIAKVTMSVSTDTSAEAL
For the molecule `CC(NC(=O)c1nn(-c2ccc(Cl)cc2Cl)c(-c2ccc(Br)cc2)c1Cn1cncn1)c1ccc(Br)cc1` (configuration not stated), the IC50 came out at 0.0282 µM.
`CC(NC(=O)c1nn(-c2ccccc2Cl)c(-c2ccc(Br)cc2)c1Cn1cncn1)c1ccc(Br)cc1` (configuration not stated): the IC50 worked out at 0.00251 µM.
